Seven compounds from ChEMBL document CHEMBL1146365, “Synthesis and biological evaluation of new N-(2-hydroxy-4(or 5)-nitro/aminophenyl)benzamides and phenylacetamides as antimicrobial agents” (2007) can be followed below.

≈ marks a conversion by molar mass, not a printed value.

Assay [1] relates to Staphylococcus aureus. Put plainly: Antibacterial activity against drug-resistant Staphylococcus aureus assessed after 24 hrs by serial dilution method.
Assay [2] deals with Escherichia coli. Kind of assay: Antibacterial activity against Escherichia coli isolate assessed after 24 hrs by serial dilution method. In kind it is functional. The essentials:
(§1)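 Strains were subcultured twice on MHA at 37 °C overnight. Inoculum was diluted from McFarland 0.5 to 10^5 cfu/ml, giving 10^4 cfu/ml in wells. Solvent, medium and organism-only controls were included. Incubated 37 °C, humid chamber, 24 h, in triplicate. MIC = lowest concentration with no macroscopic growth.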

Assay [3] concerns Staphylococcus aureus. Kind of assay: Antibacterial activity against Staphylococcus aureus ATCC 25923 assessed after 24 hrs by serial dilution method. In kind it is functional. In outline: as §1
In assay [4] the test system is Klebsiella pneumoniae. Put plainly: Antibacterial activity against Klebsiella pneumoniae RSHM 574 assessed after 24 hrs by serial dilution method.
For assay [5], the system named is Bacillus subtilis. Put plainly: Antibacterial activity against drug-resistant Bacillus subtilis assessed after 24 hrs by serial dilution method.
The subject of assay [6] is Bacillus subtilis. Put plainly: Antibacterial activity against Bacillus subtilis ATCC 6633 assessed after 24 hrs by serial dilution method. In kind it is functional. In outline:
as §1

In assay [7] the test system is Escherichia coli. Put plainly: Antibacterial activity against Escherichia coli ATCC 25922 assessed after 24 hrs by serial dilution method.
Assay [8] relates to Pseudomonas aeruginosa. Kind of assay: Antibacterial activity against Pseudomonas aeruginosa isolate assessed after 24 hrs by serial dilution method. In kind it is functional. In outline:
as §1

The test system of assay [9] is Klebsiella pneumoniae. Put plainly: Antibacterial activity against Klebsiella pneumoniae isolate assessed after 24 hrs by serial dilution method. In kind it is functional. In outline:
as §1

In assay [10] the test system is Pseudomonas aeruginosa. Kind of assay: Antibacterial activity against Pseudomonas aeruginosa ATCC […] assessed after 24 hrs by serial dilution method.
The test system of assay [11] is Candida albicans. Put plainly: Antifungal activity against Candida albicans ATCC 10231 assessed after 48 hrs by serial dilution method. In kind it is functional. The following applies: ATCC 10231, 48 h. The essentials: (§2)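 Broth microdilution per CLSI M27-A in RPMI-1640 with L-glutamine, MOPS-buffered pH 7, with 2-fold compound dilutions. Yeasts were subcultured twice on SDA at 35 °C for 24–48 h. Inoculum was diluted from McFarland 0.5 to 10^4 cfu/ml, giving 10^3 cfu/ml in wells. Incubated 35 °C, humid chamber, 48 h, in triplicate. MIC = lowest concentration with no macroscopic growth.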

For assay [12], the system named is Candida albicans. Kind of assay: Antifungal activity against Candida albicans isolate assessed after 48 hrs by serial dilution method. In kind it is functional. The essentials:
as §2

For assay [13], the system named is Escherichia coli. Kind of assay: Antibacterial activity against Escherichia coli ATCC assessed after 24 hrs by serial dilution method.

In the case of GENTAMICIN SULFATE, the MIC in the assay with Staphylococcus aureus [1] is 1020 µg/mL; in the assay on Escherichia coli [2], 0.97 µg/mL; in the assay on Staphylococcus aureus [3] it was more than 4100 µg/mL; against Klebsiella pneumoniae [4], more than 4100 µg/mL; against Bacillus subtilis [5], 2050 µg/mL; in the assay with Bacillus subtilis [6], 512 µg/mL. In addition, the MIC against Escherichia coli [7], against Pseudomonas aeruginosa [8] and against Klebsiella pneumoniae [9] was 1020 µg/mL each time.
For the compound `CCc1ccc(C(=O)Nc2ccc([N+](=O)[O-])cc2O)cc1`, the MIC with Staphylococcus aureus [1] was determined as 125 µg/mL (≈ 437 µM); against Pseudomonas aeruginosa [10], 250 µg/mL (≈ 873 µM); with Candida albicans [11] it was 125 µg/mL (≈ 437 µM); in the assay on Escherichia coli [2], 125 µg/mL (≈ 437 µM); in the assay on Staphylococcus aureus [3] (ATCC 25923, 24 h), 62.5 µg/mL (≈ 218 µM); with Klebsiella pneumoniae [4], 500 µg/mL (≈ 1750 µM). Also, the MIC in the assay on Bacillus subtilis [5] worked out at 15.6 µg/mL (≈ 54.5 µM); against Bacillus subtilis [6] (ATCC 6633, 24 h), 250 µg/mL (≈ 873 µM); in the assay with Pseudomonas aeruginosa [8], 250 µg/mL (≈ 873 µM); in the assay with Candida albicans [12] it was 125 µg/mL (≈ 437 µM); against Klebsiella pneumoniae [9] it was 125 µg/mL (≈ 437 µM); with Escherichia coli [13], 125 µg/mL (≈ 437 µM).
For the compound `CC(C)(C)c1ccc(C(=O)Nc2ccc(N)cc2O)cc1`, the MIC in the assay on Staphylococcus aureus [1] stood at 7.8 µg/mL (≈ 27.4 µM); in the assay with Pseudomonas aeruginosa [10], 62.5 µg/mL (≈ 220 µM); against Candida albicans [11], 62.5 µg/mL (≈ 220 µM); in the assay with Escherichia coli [2], 125 µg/mL (≈ 440 µM); in the assay on Staphylococcus aureus [3] (ATCC 25923, 24 h) it was 15.6 µg/mL (≈ 54.9 µM); in the assay on Klebsiella pneumoniae [4], 125 µg/mL (≈ 440 µM). In addition, the MIC was determined as 7.8 µg/mL (≈ 27.4 µM) in the assay on Bacillus subtilis [5]; 15.6 µg/mL (≈ 54.9 µM) with Bacillus subtilis [6] (ATCC 6633, 24 h); 62.5 µg/mL (≈ 220 µM) in the assay with Pseudomonas aeruginosa [8]; 62.5 µg/mL (≈ 220 µM) against Candida albicans [12]; 125 µg/mL (≈ 440 µM) against Klebsiella pneumoniae [9]; 125 µg/mL (≈ 440 µM) in the assay on Escherichia coli [13].
Turning to `O=C(Cc1ccc(Br)cc1)Nc1ccc([N+](=O)[O-])cc1O`, the MIC against Staphylococcus aureus [1] was found to be 125 µg/mL (≈ 356 µM); in the assay on Pseudomonas aeruginosa [10], 250 µg/mL (≈ 712 µM); against Candida albicans [11] it was 250 µg/mL (≈ 712 µM); against Escherichia coli [2], 250 µg/mL (≈ 712 µM); in the assay with Staphylococcus aureus [3] (ATCC 25923, 24 h), 250 µg/mL (≈ 712 µM); against Klebsiella pneumoniae [4], 250 µg/mL (≈ 712 µM). In addition, the MIC turned out to be 125 µg/mL (≈ 356 µM) with Bacillus subtilis [5]; 31.2 µg/mL (≈ 89 µM) in the assay on Bacillus subtilis [6] (ATCC 6633, 24 h); 250 µg/mL (≈ 712 µM) against Pseudomonas aeruginosa [8]; 250 µg/mL (≈ 712 µM) against Candida albicans [12]; 125 µg/mL (≈ 356 µM) against Klebsiella pneumoniae [9]; 125 µg/mL (≈ 356 µM) against Escherichia coli [13].
For the compound `Nc1ccc(NC(=O)c2ccc(Br)cc2)c(O)c1`, the minimal inhibitory concentration (MIC) worked out at 7.8 µg/mL (≈ 25.4 µM) against Staphylococcus aureus [1]; 250 µg/mL (≈ 814 µM) against Pseudomonas aeruginosa [10]; 250 µg/mL (≈ 814 µM) against Candida albicans [11]; 250 µg/mL (≈ 814 µM) with Escherichia coli [2]; 125 µg/mL (≈ 407 µM) in the assay with Staphylococcus aureus [3] (ATCC 25923, 24 h); 250 µg/mL (≈ 814 µM) in the assay on Klebsiella pneumoniae [4]. Also, the MIC in the assay on Bacillus subtilis [5] was determined as 31.2 µg/mL (≈ 102 µM); in the assay on Bacillus subtilis [6] (ATCC 6633, 24 h), 62.5 µg/mL (≈ 203 µM); with Pseudomonas aeruginosa [8], 250 µg/mL (≈ 814 µM); in the assay on Candida albicans [12], 125 µg/mL (≈ 407 µM); in the assay with Klebsiella pneumoniae [9], 250 µg/mL (≈ 814 µM); in the assay on Escherichia coli [13], 125 µg/mL (≈ 407 µM).
Turning to `Cc1ccc(CC(=O)Nc2ccc([N+](=O)[O-])cc2O)cc1`, the MIC against Staphylococcus aureus [1] amounted to 500 µg/mL (≈ 1750 µM); against Pseudomonas aeruginosa [10], 250 µg/mL (≈ 873 µM); in the assay with Candida albicans [11], 62.5 µg/mL (≈ 218 µM); with Escherichia coli [2], 250 µg/mL (≈ 873 µM); against Staphylococcus aureus [3] (ATCC 25923, 24 h) it was 250 µg/mL (≈ 873 µM); against Klebsiella pneumoniae [4], 125 µg/mL (≈ 437 µM). The MIC in the assay on Bacillus subtilis [5] stood at 250 µg/mL (≈ 873 µM); in the assay with Bacillus subtilis [6] (ATCC 6633, 24 h), 125 µg/mL (≈ 437 µM); in the assay with Pseudomonas aeruginosa [8], 250 µg/mL (≈ 873 µM); in the assay with Candida albicans [12], 250 µg/mL (≈ 873 µM); in the assay on Klebsiella pneumoniae [9] it was 250 µg/mL (≈ 873 µM); against Escherichia coli [13] it was 125 µg/mL (≈ 437 µM).
Consider `O=C(Nc1ccc([N+](=O)[O-])cc1O)c1ccc(Br)cc1`, for which the MIC was 500 µg/mL (≈ 1480 µM) in the assay with Staphylococcus aureus [1]; 250 µg/mL (≈ 742 µM) with Pseudomonas aeruginosa [10]; 250 µg/mL (≈ 742 µM) in the assay on Candida albicans [11]; 250 µg/mL (≈ 742 µM) against Escherichia coli [2]; 7.8 µg/mL (≈ 23.1 µM) with Staphylococcus aureus [3] (ATCC 25923, 24 h); 125 µg/mL (≈ 371 µM) in the assay with Klebsiella pneumoniae [4]. Further, the MIC came out at 1.95 µg/mL (≈ 5.78 µM) in the assay on Bacillus subtilis [5]; 3.9 µg/mL (≈ 11.6 µM) against Bacillus subtilis [6] (ATCC 6633, 24 h); 250 µg/mL (≈ 742 µM) with Pseudomonas aeruginosa [8]; 125 µg/mL (≈ 371 µM) against Candida albicans [12]; 125 µg/mL (≈ 371 µM) against Klebsiella pneumoniae [9]; 62.5 µg/mL (≈ 185 µM) against Escherichia coli [13].
